Data published in ChEMBL document CHEMBL4513216, “Probing the Open Global Health Chemical Diversity Library for Multistage-Active Starting Points for Next-Generation Antimalarials” (ACS Infect Dis, 2020).

experiment: Toxicity liver stage against HepG2, at 10uM; type: cell-based; set-up: test concentration 10 uM, cell line HepG2-A16-CD81EGFP; conditions: human, HepG2-A16-CD81EGFP cells; read-out: INHIBITION
How it was run: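 Uninfected HepG2-A16-CD81EGFP cells, 3 × 10^3 per well, 1536-well, plated on prespotted compound at 10 μM final, parasite-free screening media added to match infected plates; puromycin 10 μM positive, DMSO 0.5% negative; run in parallel with 48 h PbLuc assay at 37 °C, 5% CO2; viability by CellTiter-Glo luminescence, normalized to controls.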

Point of comparison: `Cc1nc(C2CCN(C(=O)CO)CC2)cc(N2CCOCC2)n1`, cytotoxicity at 10 µM -12.2%. Against it:
- O=C(O)Cc1cnc(-c2c(Cl)cccc2Cl)s1 — higher, 2.84%
- Cc1nn(C2CCS(=O)(=O)C2)c(O)c1Cc1ccccc1 (centres undefined) — lower, -44.6%
- O=C(CN1C(=O)c2ccccc2C1=O)N1CCOC2(CCOCC2)C1 — higher, -5.15%
- O=S(=O)(c1cnccc1N1CCN(CCO)CC1)N1CCOCC1 — higher, -8.49%
- CC(=O)c1c(O)n(C)c2ccccc12 — higher, 1.64%
- O=C(Cn1ccc2ccc(Br)cc21)NC[C@@H]1CCCN2CCCC[C@H]12 — higher, 14.7%
- CN(C)c1nccc(N2CCO[C@H]3CN(CC4CCOCC4)C[C@H]32)n1 — higher, -7.21%
- Cc1ccc(CNC(=O)CCC(=O)NCCC(C)C)o1 — higher, -9.74%
- CSc1nc2ccsc2c(=O)n1CC(=O)N(C)c1ccccc1 — higher, -5.57%
- Cc1ccc2cnn(CCC(=O)NCc3c(C)nn(C)c3C)c2c1 — higher, -8.19%
- COc1ccccc1-c1cccc(C2CCCN(C3CCOCC3)C2)n1 (centres undefined) — higher, 5.7%
- Cc1cc(C)c2nc(C)c(C(=O)N3CCC(CCN(C)C)CC3)cc2c1 — higher, -4.91%
- Cc1cc(Cc2ccccc2F)cc(C2CCCNC2)n1 (centres undefined) — higher, 0.00505%
- COc1cccc(CC(=O)NCc2cnc(C)nc2C2CCCN2C)c1 (centres undefined) — higher, -7.47%
- CC(NC(=O)NC1CCN(Cc2ccccn2)CC1)c1ccco1 (centres undefined) — higher, 13.9%
- O=C(C[S+]([O-])Cc1csc(C2CCCC2)n1)NC1CCCC1 (centres undefined) — lower, -38.2%
- CSCC(=O)N1CCOC(c2nc(C)n[nH]2)C1 (centres undefined) — higher, 0.986%
- CCC(C)C(=O)N(Cc1ccccn1)C1CC1 (centres undefined) — lower, -44.5%
- COCCCN(C)S(=O)(=O)c1ccc(Cl)cc1C#N — lower, -38%
- CCN(CC)c1ccc(CNC(=O)c2cnc(C)cn2)cn1 — higher, 6.21%
- CN(C)C(C)(C)CNCc1c[nH]nc1-c1cc2ccccc2o1 — higher, -3.6%
- CC(C)n1c(C2CCCN(CC(=O)NC(N)=O)C2)nc2ccccc21 (centres undefined) — higher, -7.9%
- Cc1cc(S(=O)(=O)N2CCCc3ccccc32)sc1C(=O)O — lower, -13.5%
- CCSc1cc(C(=O)NCCc2nnc(-c3ccco3)[nH]2)ccn1 — higher, 6.14%
- COC(=O)c1ccoc1CN(C)Cc1ccccc1 — higher, 3.3%
- O=C(C1CCCCC1)N1CCC2(CC1)OCCO2 — higher, 9.77%
- CCc1nnc2n1CCN(C(=O)c1ccc(C)c(S(N)(=O)=O)c1)C2 — higher, -4.55%
- COc1cc(C(C)=O)ccc1SCC(=O)Nc1ccccn1 — higher, 11.7%
- O=C(c1coc2ccccc12)N1CCS(=O)(=O)CC1 — higher, 2.64%
- NC(=O)c1ccc(OCCC(=O)NC2CCc3c(F)cccc32)cc1 (centres undefined) — higher, 2.02%
- CC(NCC1CCN(CCO)CC1)c1ccc(C(F)(F)F)cc1 (centres undefined) — higher, -7.28%
- Cn1ccnc1COc1ccc(CSc2nnnn2C2CC2)cc1 — higher, -0.146%
- Cc1cnn(CCNCc2c(C)nn(CCO)c2C)c1 — higher, 6.35%
- CC(C(=O)NCC1(c2c(F)cccc2F)CCCC1)S(C)(=O)=O (centres undefined) — higher, 8.14%
- Cc1cc(C(=O)NCCN2CCC(C)CC2)nn1C(C)(C)C — higher, 13.3%
- COc1ccnc(NC(=O)CSCc2cccnc2)c1 — lower, -47.2%
- Cc1ncsc1C(=O)N(C)Cc1ccc(Br)o1 — lower, -39.3%
- O=S(=O)(c1ccccc1)N1CCCN(CCCn2ccnc2)CC1 — higher, -9.17%
- O=C(NCCCn1ccnc1)N1CCCC1c1ccncc1 (centres undefined) — higher, 25.4%
- Cc1ccc(OCC(=O)NCC(C)C)nc1 — lower, -18.3%
- Cc1cccc(C(=O)N(C)Cc2cc(Br)cs2)n1 — higher, -5.1%
- CS(=O)(=O)NCc1nnc2n1CCN(Cc1ccccn1)C2 — lower, -75.5%
- CCOCC1CN(Cc2cnn(C)c2)Cc2ncn(C)c21 (centres undefined) — lower, -79.2%
- CN(C)C(=O)COC1COC2(CCN(S(C)(=O)=O)CC2)C1 (centres undefined) — higher, -1.08%
- Cc1ncc2c(c1CNC(=O)C1(C)CCCCO1)CCNC2 (centres undefined) — lower, -27.9%
- FC(F)(F)c1ccc(-c2n[nH]c3c2CN(CC2CCOC2)CC3)cc1 (centres undefined) — lower, -52.1%
- CSCCCNC(=O)C1CCC(=O)N(C2CCCC2)C1 (centres undefined) — higher, -11.1%
- O=S(=O)(N1CCOCC1)N1CCOC(CCCc2ccccc2)C1 (centres undefined) — higher, -8.79%
- CC1(C)Cc2nc(C(C)(C)C)ncc2C(NC(=O)CN)C1 (centres undefined) — higher, -6.55%
- CCSCCNC(=O)Nc1cc(C(=O)N2CCOCC2)ccc1Cl — lower, -55.2%
- COc1ccccc1CCN1CCCC(CN(C)Cc2cc(C)n[nH]2)C1 (centres undefined) — higher, -4.52%
- CCCN1CCN(Cc2cccc(OCC(N)=O)c2)[C@H]2CS(=O)(=O)C[C@H]21 — higher, 2.77%
- Cc1cc(C)nc(N2CCN(C(=O)c3ccc(C4CCCO4)s3)CC2)n1 (centres undefined) — higher, 9.07%
- CC1=CCN(S(=O)(=O)c2cccc(C(=O)N3CCOCC3)c2)CC1 — higher, 4.9%
- O=C(O)C(c1ccc2[nH]ccc2c1)N1CCOCC1 (centres undefined) — higher, 13.1%
- COC(=O)c1ccc(N2CCN(C(=O)c3ccc(=O)n(C)c3)CC2)cc1 — lower, -43.9%
- CNCCCNc1nc(C2CCCC2)nc2c1cnn2C — higher, 6.63%
- CCN(Cc1nc(COC)no1)Cc1cccnc1NC(=O)C(C)(C)C — lower, -47.9%
- CCOC(=O)c1c(NC(=O)C2CCN(C(C)=O)CC2)sc(C)c1CC — higher, 10.9%
- CCOc1ccc(CC(=O)N2CCCC2c2cc(C)on2)cc1 (centres undefined) — lower, -46%
- CC(C)c1nccn1CCCNC(=O)c1ccc(-c2cccnc2)nc1 — higher, -11.8%
- CN(C)Cc1ccc(C2CCCCN2C(=O)c2cc(C3CC3)n[nH]2)cc1 (centres undefined) — higher, -9.09%
- CC(CCN1CCn2nc(CNC(=O)N(C)C)cc2C1)c1ccccc1 (centres undefined) — higher, -11.8%
- N#Cc1ccnc(N2CCC(c3nccn3Cc3cscn3)CC2)c1 — lower, -12.4%
- CS(=O)(=O)NCc1cc2n(n1)CCCN(Cc1cccc(C#N)c1)C2 — higher, -8.33%
- COc1ccccc1OC1CCN(Cc2cnc(N(C)C)nc2)CC1 — higher, -10.9%
- Cc1nc(CN2CCCC2c2nc(C(C)C)no2)cs1 (centres undefined) — higher, -9.7%
- CC(C)c1cc(NCC(O)CO)n2nccc2n1 (centres undefined) — lower, -24.8%
- CC(C)(O)CN1CCN(C(=O)c2ccc(Cl)c3cccnc23)CC1 — higher, -9.19%
- Cc1cnn(C2CN(CC(=O)Nc3cccnc3)C2)c1 — higher, -8.11%
- c1cc(CNCC2CNc3ccnn3C2)cc(N2CCCCC2)n1 (centres undefined) — higher, 6.91%
- COCCOc1ccccc1C(=O)N1CCCCC1c1nccs1 (centres undefined) — higher, 0.642%
- CC(=O)N1CCN(C(=O)CN2CCc3c(ncn3C3CC3)C2)CC1 — higher, 3.3%
- Cc1nn(C)cc1S(=O)(=O)NCC(c1ccccc1)N1CCCCCC1 (centres undefined) — lower, -13.6%
- CCOCC1CN(C)Cc2cnn(CC3CCCC3)c21 (centres undefined) — higher, -9.7%
- CNC(=O)C1Cn2ccnc2C2(CCN(Cc3ccncc3)CC2)O1 (centres undefined) — lower, -74.9%
- Cn1cnc2c1C(COCC1CCOCC1)CN(Cc1ccccn1)C2 (centres undefined) — lower, -78.2%
- CN1CCN(Cc2cccnc2)C2(CCN(c3ncccn3)C2)C1=O (centres undefined) — higher, 1.31%
- Cc1nc(N2CCOCC2)nc2c1COCC21CCN(CC2CC2)C1 (centres undefined) — lower, -116%
- COCCN1CCN(Cc2c(C)noc2C)Cc2cccnc21 — lower, -70.1%
- Cc1ccc2c(n1)N(Cc1ccncc1)CCN(S(C)(=O)=O)C2 — lower, -77.2%
- O=C(c1cnccn1)N1CCCC2(COCCN(CC3CC3)C2)C1 (centres undefined) — higher, 1.39%
- Cc1cnc(NS(=O)(=O)c2ccccc2)s1 — higher, -2.56%
